ChEMBL document CHEMBL3272220, “Central nervous system active 5-oxo-1,4,5,6,7,8-hexahydrocinnolines” (J Med Chem, 1976)
Activity calls are given as the source filed them. The calls are words filed in the database; no cut-off is given here.

How the values were obtained:
Mus musculus [1] = assay: Anticonvulsant activity in po dosed CF albino mouse assessed as protection against electroshock-induced seizure; type: functional
How it was run: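 Male CF mice were dosed orally, with the vehicle for po dosing being a 0.2% agar suspension. Protection against electroshock-induced seizures was examined at 500 mg/kg po. Activity is reported as ED50 in mg/kg po.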

Mus musculus [2] = assay: Antidepressant activity in CF albino mouse assessed as inhibition of reserpine-induced hypothermia at 25 mg/kg, po relative to control; type: functional
How it was run: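 Oral dosing was 25 mg/kg in 0.2% agar suspension to male CF mice. Antagonism of reserpine-induced hypothermia was measured and graded on a plus-scale.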

Mus musculus [3] = assay: Antidepressant activity in CF albino mouse assessed as potentiation of dopa-induced response at 25 mg/kg, po relative to control; type: functional
How it was run: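 Male CF mice received 25 mg/kg orally in 0.2% agar suspension. The read-out was potentiation of the Dopa response. Results were graded on a plus-scale.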

Mus musculus [4] = assay: Central nervous system depressant activity in CF albino mouse assessed as inhibition of spontaneous motor activity at 500 mg/kg, po measured within 15 mins relative to control; type: functional; details: for inhibition in vivo at 500 mg/kg: 0.25 h
How it was run: (§1)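 Male CF mice got 500 mg/kg orally as a 0.2% agar suspension. Scoring was at peak drug effect on a 0-4+ scale. Scores were judged together from percentage inhibition of spontaneous motor activity, a ptotic index based on percentage eye closure, and the degree of sedation.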

Mus musculus [5] = assay: Central nervous system depressant activity in CF albino mouse assessed as induction of sedation at 500 mg/kg, po; type: functional, organism-based; parameters: dose 500 mg/kg; how it was run: as §1
Mus musculus [6] = assay: Central nervous system depressant activity in CF albino mouse assessed as eye closure rate at 500 mg/kg, po relative to control; type: functional; how it was run: as §1
Mus musculus [7] = assay: Toxicity in CF albino mouse assessed as mild convulsion at 500 mg/kg, po; type: organism-based; parameters: dose 500 mg/kg, route oral; details: in vivo
Mus musculus [8] = assay: Central nervous system depressant activity in po dosed CF albino mouse assessed as induction of sedation; type: functional, organism-based
Mus musculus [9] = assay: Central nervous system depressant activity in CF albino mouse assessed as induction of sedation without arousability at 500 mg/kg, po; type: functional, organism-based; parameters: dose 500 mg/kg; how it was run: as §1
Mus musculus [10] = assay: Toxicity in CF albino mouse assessed as tremor at 500 mg/kg, po; type: organism-based; parameters: dose 500 mg/kg, route oral; details: in vivo
Mus musculus [11] = assay: Central nervous system depressant activity in CF albino mouse assessed as induction of sedation with arousability at 500 mg/kg, po; type: functional, organism-based; parameters: dose 500 mg/kg; how it was run: as §1
Mus musculus [12] = assay: Central nervous system depressant activity in CF albino mouse assessed as induction of sedation at 25 mg/kg, po; type: functional, organism-based; parameters: dose 25 mg/kg
Mus musculus [13] = assay: Toxicity in CF albino mouse at 500 mg/kg, po; type: organism-based; parameters: dose 500 mg/kg, route oral; details: in vivo

Structure (SMILES) | ED50 (Mus musculus [1]) | inhibition in vivo at 25 mg/kg (Mus musculus [2]) [%] | Activity (Mus musculus [3]) [%] | inhibition in vivo at 500 mg/kg (Mus musculus [4]) [%] | Activity (Mus musculus [5]) | Activity (Mus musculus [6]) [%] | Activity (Mus musculus [7]) | Activity (Mus musculus [8]) | Activity (Mus musculus [9]) | Activity (Mus musculus [10]) | inhibition (Mus musculus [4]) | Activity (Mus musculus [11]) | inhibition (Mus musculus [2]) | Activity (Mus musculus [12]) | Activity (Mus musculus [13])
CC1(C)CC(=O)C(CC(=O)c2ccccc2)=C(NNc2ccncc2)C1 | inactive | 76 | 51 | 1 | inactive | 25 |  |  |  |  |  |  |  |  | 
CN(C)CCN1N=C(c2ccccc2)CC2=C1CC(C)(C)CC2=O.[O-][Cl+3]([O-])([O-])O | 500 mg/kg | 26 | 51 | 51 |  | 75 | Toxic | Dose-dependent effect | inactive | Toxic |  |  |  |  | 
CCN(CC)CCN1N=C(c2ccc(Br)cc2)CC2=C1CC(C)(C)CC2=O | 100 mg/kg | 26 | 26 | 26 | Active | 50 | Toxic |  |  | Toxic |  |  |  |  | 
CN(C)CCN1N=C(c2ccc(F)cc2)CC2=C1CC(C)(C)CC2=O.O.O=C(O)C(=O)O | inactive | 26 | 26 |  |  |  | Toxic |  |  | Toxic | inactive |  |  |  | 
CCN(CC)CCn1nc(C)c(=O)c2c1CC(C)(C)CC2=O | inactive | 51 | 26 |  |  |  |  |  |  |  | inactive |  |  |  | 
CC1(C)CC(=O)C2=C(C1)N(CCN1CCNCC1)N=C(c1ccc(F)cc1)C2.Cc1ccc(S(=O)(=O)O)cc1.O | inactive | 26 | 51 |  |  |  |  |  |  |  | inactive |  |  |  | 
CN(C)CCN1N=C(c2ccc(Br)cc2)CC2=C1CC(C)(C)CC2=O.[O-][Cl+3]([O-])([O-])O | 100 mg/kg |  | 51 | 51 |  | 75 |  |  |  |  |  | Active | inactive |  | 
CCN(CC)CCN1N=C(c2ccccc2)CC2=C1CC(C)(C)CC2=O.[O-][Cl+3]([O-])([O-])O | 225 mg/kg | 26 | 51 | 26 | Active | 50 | Toxic |  |  | Toxic |  |  |  |  | 
CCN(CC)CCN1N=C(c2ccc(F)cc2)CC2=C1CC(C)(C)CC2=O | 150 mg/kg | 26 | 51 | 51 |  | 75 | Toxic |  | inactive | Toxic |  |  |  | Active | 
CC1(C)CC(=O)C2=C(C1)N(CCO)N=C(c1ccccc1)C2.Cc1ccc(S(=O)(=O)O)cc1 | inactive | 26 | 51 | 1 | inactive | 25 |  |  |  |  |  |  |  |  | 
CC1(C)CC(=O)c2cc(-c3ccccc3)nnc2C1 | 500 mg/kg | 26 | 26 | 1 | inactive | 25 | Toxic |  |  | Toxic |  |  |  |  | 
CC1(C)CC(=O)C(CC(=O)c2ccccc2)=C(NNC(=N)N)C1 | inactive | 76 | 51 | 1 | inactive | 25 |  |  |  |  |  |  |  |  | 
CC1(C)CC(=O)C2=C(C1)N(C(N)=O)N=C(c1ccccc1)C2 | inactive | 26 | 51 |  |  |  |  |  |  |  | inactive |  |  |  | 
CN1N=C(c2ccccc2)CC2=C1CC(C)(C)CC2=O | inactive | 51 | 26 |  |  |  |  |  |  |  | inactive |  |  |  | 
CN(C)CCCN1N=C(c2ccccc2)CC2=C1CC(C)(C)CC2=O.O.[O-][Cl+3]([O-])([O-])O | 500 mg/kg | 26 | 51 | 1 | inactive | 25 |  |  |  |  |  |  |  |  | 
CC1(C)CC(=O)C2=C(C1)N(c1ccccc1)N=C(c1ccccc1)C2 | inactive | 26 | 0 |  |  |  |  |  |  |  | inactive |  |  |  | 
CC1=NNC2=C(C1)C(=O)CC(C)(C)C2 | inactive | 0 | 51 |  |  |  |  |  |  |  | inactive |  |  |  | 
CCN(CC)CCN1N=C(c2cc(OC)c(OC)c(OC)c2)CC2=C1CC(C)(C)CC2=O.[O-][Cl+3]([O-])([O-])O | inactive | 51 | 26 |  |  |  |  |  |  |  | inactive |  |  |  | 
CCN(CC)CCN1N=C(c2ccc(OC)cc2)CC2=C1CC(C)(C)CC2=O.[O-][Cl+3]([O-])([O-])O | 300 mg/kg | 0 | 26 | 1 | inactive | 25 |  |  |  |  |  |  |  |  | 
CCN(CC)CCN1N=C(c2ccccc2)C(C)C2=C1CC(C)(C)CC2=O.[O-][Cl+3]([O-])([O-])O (centres undefined) | 400 mg/kg | 0 | 26 | 1 | inactive | 25 | Toxic |  |  | Toxic |  |  |  |  | 
CC1(C)CC(=O)C(CC(=O)c2ccccc2)=C(NNC(=O)c2ccncc2)C1 | inactive | 51 | 51 | 1 | inactive | 25 |  |  |  |  |  |  |  |  | 
CCN(CC)CCN1N=C(c2ccccc2)CC2=C1CCCC2=O.[O-][Cl+3]([O-])([O-])O | 200 mg/kg | 26 | 51 |  |  |  |  |  |  |  | inactive |  |  |  | Toxic
CC1(C)CC(=O)C2=C(C1)NN=C(c1ccccc1)C2 | inactive | 26 | 26 |  |  |  |  |  |  |  | inactive |  |  |  | 
CCOC(=O)NNC1=C(CC(=O)c2ccccc2)C(=O)CC(C)(C)C1 | inactive | 51 | 26 | 1 | inactive | 25 |  |  |  |  |  |  |  |  | 
CC1(C)CC(=O)C2=C(C1)N(CCN1CCNCC1)N=C(c1ccc(Br)cc1)C2.Cl.O | inactive | 26 | 0 | 26 | Active | 50 |  |  |  |  |  |  |  |  | 
CN(C)CCN/N=C1/CC(C)(C)CC2=C1CC(c1ccccc1)=NN2CCN(C)C | inactive |  |  |  |  |  |  |  |  |  | inactive |  |  |  | 
